ChEMBL document CHEMBL4411315, “Discovery of Novel Dual Histone Deacetylase and Mammalian Target of Rapamycin Target Inhibitors as a Promising Strategy for Cancer Therapy” (J Med Chem, 2019)

What was measured:
[1] = system: HCT-116; test: Antiproliferative activity against human HCT116 cells after 72 hrs by MTT assay; format: functional, cell-based; details: HCT-116, 72 h
[2] = system: Raji; test: Antiproliferative activity against human Raji cells after 72 hrs by MTT assay; format: functional, cell-based
Method in brief: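 Log-phase cells were plated at 10000-15000 per well and exposed to serial concentrations after 24 h for 72 h. Read-out was MTT for 1-3 h, then 20% SDS overnight and absorbance at 570 nm. IC50 was calculated from growth versus untreated control, as mean ± SEM of at least three independent experiments.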

[3] = system: MCF7; test: Antiproliferative activity against human MCF7 cells after 72 hrs by MTT assay; format: functional, cell-based; details: MCF7, 72 h
[4] = system: MM1.S; test: Antiproliferative activity against human MM1S cells after 72 hrs by MTT assay; format: functional, cell-based
[5] = target: PI3-kinase p110-alpha/p85-alpha (Homo sapiens) (UniProt P27986+P42336); test: Inhibition of recombinant human full length N-terminal His-tagged/untagged p110alpha/p85alpha expressed in baculovirus expression system at 500 nM using PIP2 as substrate after 1 hr by Kinase-Glo reagent-based assay relative to control
[6] = target: Serine/threonine-protein kinase mTOR (Homo sapiens, UniProt P42345); test: Inhibition of recombinant N-terminal FLAG-tagged human mTOR (1362 to end residues) at 500 nM using ULight-4E-BP1 (Thr37/46) peptide as substrate after 1 hr by fluorescence assay relative to control
[7] = system: HCT-116; test: Antiproliferative activity against human HCT116 cells at 5 uM after 72 hrs by MTT assay relative to control; format: functional; details: HCT-116, 72 h
Method in brief: (§1)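 HCT116 cells were grown in DMEM and Ramos cells in RPMI 1640, each with 10% FBS and penicillin/streptomycin, at 37 °C in 5% CO2. Log-phase cells were seeded at 10000-15000 per well and dosed after 24 h at 5 or 0.5 μM for 72 h. MTT was added for 1-3 h, followed by 20% SDS overnight, and A570 was read. Percent inhibition is relative to untreated control, as the mean of at least two experiments.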

[8] = system: HCT-116; test: Antiproliferative activity against human HCT116 cells at 0.5 uM after 72 hrs by MTT assay relative to control; format: functional; details: HCT-116, 72 h; method in brief: as §1
[9] = system: Ramos; test: Antiproliferative activity against human Ramos cells at 5 uM after 72 hrs by MTT assay relative to control; format: functional; method in brief: as §1
[10] = system: Ramos; test: Antiproliferative activity against human Ramos cells at 0.5 uM after 72 hrs by MTT assay relative to control; format: functional; method in brief: as §1
[11] = system: MV4-11; test: Antiproliferative activity against human MV4-11 cells after 72 hrs by MTT assay; format: functional, cell-based; details: MV4-11, 72 h
[12] = system: OCI-AML2; test: Antiproliferative activity against human OCI-AML2 cells after 72 hrs by MTT assay; format: functional, cell-based; details: OCI-AML2, 72 h
[13] = system: OCI-AML-3; test: Antiproliferative activity against human OCI-AML3 cells after 72 hrs by MTT assay; format: functional, cell-based; details: OCI-AML-3, 72 h

IC50 [1] | IC50 [2] | IC50 [3] | IC50 [4] | inhibition [5] | inhibition [6] | IC50 [11] | IC50 [12] | IC50 [13] | SMILES | inhibition at 5 µM [7] | inhibition at 0.5 µM [8] | inhibition at 5 µM [9] | inhibition at 0.5 µM [10]
38 nM | 29.3 nM | 70.6 nM | 354 nM | -1% | 38% |  |  |  | COc1ccc(-c2nc(N3CCOCC3)c3cnn(CCCCCCC(=O)NO)c3n2)cc1 |  |  |  | 
76.5 nM | 111 nM | > 500 nM | 168 nM | 31% | 64% |  |  |  | CS(=O)(=O)c1ccc(-c2nc(N3CCOCC3)c3cnn(CCCCCCC(=O)NO)c3n2)cc1 |  |  |  | 
 |  |  |  | 11% | -5% |  |  |  | O=C(CCn1ncc2c(N3CCOCC3)nc(N3CCOCC3)nc21)NO | 22.4% | 6.3% | 15.7% | 8.5%
107 nM | 15.3 nM | 180 nM | 52.3 nM | -3.8% | 85% |  |  |  | O=C(CCCCCCn1ncc2c(N3CCOCC3)nc(-c3cc[nH]c3)nc21)NO |  |  |  | 
61.9 nM | 19.7 nM |  | 11.8 nM |  |  | 10.4 nM | 18.4 nM | 16.3 nM | CCNC(=O)Nc1ccc(-c2nc(N3CCOCC3)c3cnn(CCCCCCC(=O)NO)c3n2)cc1 |  |  |  | 
24.6 nM | 19 nM |  | 20.2 nM |  |  |  |  |  | Cc1cccnc1NC(=O)Nc1ccc(-c2nc(N3CCOCC3)c3cnn(CCCCCCC(=O)NO)c3n2)cc1 |  |  |  | 
104 nM | 42.5 nM |  | 83.4 nM |  |  |  |  |  | CCCNC(=O)Nc1ccc(-c2nc(N3CCOCC3)c3cnn(CCCCCCC(=O)NO)c3n2)cc1 |  |  |  | 
 |  |  |  | -1.2% | 4.4% |  |  |  | O=C(CCCCCCCn1ncc2c(N3CCOCC3)nc(N3CCOCC3)nc21)NO | 71.8% | 13.8% | 99.1% | 26.9%
51.6 nM | 3.5 nM |  | 13.4 nM |  |  |  |  |  | CNC(=O)Nc1ccc(-c2nc(N3CCOCC3)c3cnn(CCCCCCC(=O)NO)c3n2)cc1 |  |  |  | 
 |  |  |  | -3% | -5.4% |  |  |  | O=C(/C=C/c1ccc(Cn2ncc3c(N4CCOCC4)nc(N4CCOCC4)nc32)cc1)NO | 59.5% | 12% | 98.2% | 16.8%
68 nM | 148 nM |  | 39.2 nM |  |  | 13.9 nM | 16.9 nM | 15 nM | O=C(CCCCCCn1ncc2c(N3CCOCC3)nc(-c3ccc(NC(=O)N4CCSCC4)cc3)nc21)NO |  |  |  | 
111 nM | 127 nM |  | 126 nM |  |  | 26.5 nM | 32.8 nM | 40.1 nM | O=C(CCCCCCn1ncc2c(N3CCOCC3)nc(-c3ccc(NC(=O)N4CCNCC4)cc3)nc21)NO |  |  |  | 
89.9 nM | 159 nM | 372 nM | 192 nM | 4.5% | 2.2% |  |  |  | O=C(CCCCCCn1ncc2c(N3CCOCC3)nc(N3CCOCC3)nc21)NO | 95.2% | 92.9% | 97.4% | 91%
57.2 nM | 61.1 nM |  | 60.3 nM |  |  |  |  |  | O=C(CCCCCCn1ncc2c(N3CCOCC3)nc(-c3ccc(NC(=O)NCCO)cc3)nc21)NO |  |  |  | 
 |  |  |  | 5.9% |  |  |  |  | O=C(Cn1ncc2c(N3CCOCC3)nc(N3CCOCC3)nc21)NO | 18.1% | 3.5% | 12.4% | 1.1%
26.1 nM | 22.1 nM |  | 24.7 nM |  |  |  |  |  | Cc1ccc(NC(=O)Nc2ccc(-c3nc(N4CCOCC4)c4cnn(CCCCCCC(=O)NO)c4n3)cc2)cc1 |  |  |  | 

IC50 [1] | IC50 [2] | IC50 [3] | IC50 [4] | inhibition [5] | inhibition [6] | IC50 [11] | IC50 [12] | IC50 [13] | SMILES | inhibition at 5 µM [7] | inhibition at 0.5 µM [8] | inhibition at 5 µM [9] | inhibition at 0.5 µM [10]
> 500 nM | 247 nM |  | 464 nM |  |  |  |  |  | COc1cccc(NC(=O)Nc2ccc(-c3nc(N4CCOCC4)c4cnn(CCCCCCC(=O)NO)c4n3)cc2)c1 |  |  |  | 
 |  |  |  | 15% | -5.4% |  |  |  | O=C(CCCCn1ncc2c(N3CCOCC3)nc(N3CCOCC3)nc21)NO | 55.8% | 22.6% | 60.2% | 33.3%
144 nM | 60.8 nM |  | 64.3 nM |  |  |  |  |  | O=C(CCCCCCn1ncc2c(N3CCOCC3)nc(-c3ccc(NC(=O)Nc4ncc(Br)cn4)cc3)nc21)NO |  |  |  | 
163 nM | 31.7 nM | 221 nM | 32.6 nM | 1.2% | 40% |  |  |  | Nc1ncc(-c2nc(N3CCOCC3)c3cnn(CCCCCCC(=O)NO)c3n2)cn1 |  |  |  | 
 |  |  |  | -6.2% | -0.4% |  |  |  | CN1CCN(c2nc(N3CCOCC3)c3cnn(CCCCCCC(=O)NO)c3n2)CC1 | 80.3% | 59.9% | 99.5% | 90.1%
 |  |  |  | 17% | 21% |  |  |  | O=C(CCCn1ncc2c(N3CCOCC3)nc(N3CCOCC3)nc21)NO | 30.1% | 15.7% | 39.6% | 20.5%
61.3 nM | 7.1 nM | 163 nM | 8.4 nM | 1.9% | 35% |  |  |  | Nc1ccc(-c2nc(N3CCOCC3)c3cnn(CCCCCCC(=O)NO)c3n2)cn1 |  |  |  | 
34.9 nM | 7.7 nM | 156 nM | 15.6 nM | 8.4% | 35% |  |  |  | O=C(CCCCCCn1ncc2c(N3CCOCC3)nc(-c3ccoc3)nc21)NO |  |  |  | 
33.9 nM | 19.1 nM |  | 15.3 nM |  |  | 18.3 nM | 9.71 nM | 8.79 nM | CCCCNC(=O)Nc1ccc(-c2nc(N3CCOCC3)c3cnn(CCCCCCC(=O)NO)c3n2)cc1 |  |  |  | 
100 nM | 14.6 nM |  | 27.8 nM |  |  | 12.6 nM | 29 nM | 30.1 nM | O=C(CCCCCCn1ncc2c(N3CCOCC3)nc(-c3ccc(NC(=O)N4CCOCC4)cc3)nc21)NO |  |  |  | 
 |  |  |  | 1% | -4.2% |  |  |  | O=C(CCCCCn1ncc2c(N3CCOCC3)nc(N3CCOCC3)nc21)NO | 92.1% | 62.4% | 94.6% | 69.2%
66.9 nM | 44.9 nM | 372 nM | > 500 nM | 3.3% | 58% |  |  |  | COc1ccc(-c2nc(N3CCOCC3)c3cnn(CCCCCCC(=O)NO)c3n2)cn1 |  |  |  | 
 |  |  |  | 1.5% | -1.7% |  |  |  | CN1CCN(c2nc(N3CCOCC3)c3cnn(CCCCCC(=O)NO)c3n2)CC1 | 56.9% | 10.2% | 99.5% | 91.2%
296 nM | > 500 nM | > 500 nM | > 500 nM | -0.1% | 17% |  |  |  | O=C(CCCCCCn1ncc2c(N3CCOCC3)nc(-c3cccnc3)nc21)NO |  |  |  | 
72.8 nM | 14.6 nM | 202 nM | 35.6 nM | 9.7% | 55% |  |  |  | O=C(CCCCCCn1ncc2c(N3CCOCC3)nc(-c3ccsc3)nc21)NO |  |  |  | 
441 nM | 153 nM |  | 305 nM |  |  |  |  |  | CC(O)CNC(=O)Nc1ccc(-c2nc(N3CCOCC3)c3cnn(CCCCCCC(=O)NO)c3n2)cc1 (stereo unspecified) |  |  |  | 
